Experiments:
[1] = target: T1, Vitamin D3 receptor (Sus scrofa) (UniProt A3RGC1); assay: Displacement of [3H]1-alpha,25-(OH)2-D3 from VDR in pig intestinal mucosa relative to 1-alpha,25-(OH)2-D3; assay type: tissue-based
T1 sequence (whole entry): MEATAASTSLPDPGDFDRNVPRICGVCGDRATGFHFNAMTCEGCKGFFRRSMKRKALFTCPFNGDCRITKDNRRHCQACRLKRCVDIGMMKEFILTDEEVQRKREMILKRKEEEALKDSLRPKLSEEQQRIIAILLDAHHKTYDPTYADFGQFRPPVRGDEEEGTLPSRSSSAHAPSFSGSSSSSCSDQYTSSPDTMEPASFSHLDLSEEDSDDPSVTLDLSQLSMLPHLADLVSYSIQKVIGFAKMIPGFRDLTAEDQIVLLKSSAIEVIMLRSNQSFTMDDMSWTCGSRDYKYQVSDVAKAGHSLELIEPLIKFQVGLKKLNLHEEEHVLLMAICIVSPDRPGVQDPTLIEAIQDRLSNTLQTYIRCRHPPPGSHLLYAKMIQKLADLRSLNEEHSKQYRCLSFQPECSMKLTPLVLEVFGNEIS
In short: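 Competitive binding using high-speed supernatant of intestinal mucosa homogenates from normal pigs, competing against [3H]-1α,25-(OH)2-D3. Relative affinity taken from the concentration displacing 50% of tracer, with 1α,25-(OH)2-D3 set at 100%.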

[2] = test system: MCF7; assay: Antiproliferative activity against human MCF7 cells after 72 hrs relative to 1-alpha,25-(OH)2-D3; assay type: functional
In short: (§1)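 MCF-7 breast cancer cells (ATCC) incubated 72 h with a range of concentrations of analogues, reference 1α,25-(OH)2-D3 or vehicle. Proliferation read as [3H]thymidine incorporation.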

[3] = target: T2, Vitamin D-binding protein (Homo sapiens) (UniProt P02774); assay: Binding affinity to human DBP relative to 1-alpha,25-(OH)2-D3
T2 sequence (whole entry): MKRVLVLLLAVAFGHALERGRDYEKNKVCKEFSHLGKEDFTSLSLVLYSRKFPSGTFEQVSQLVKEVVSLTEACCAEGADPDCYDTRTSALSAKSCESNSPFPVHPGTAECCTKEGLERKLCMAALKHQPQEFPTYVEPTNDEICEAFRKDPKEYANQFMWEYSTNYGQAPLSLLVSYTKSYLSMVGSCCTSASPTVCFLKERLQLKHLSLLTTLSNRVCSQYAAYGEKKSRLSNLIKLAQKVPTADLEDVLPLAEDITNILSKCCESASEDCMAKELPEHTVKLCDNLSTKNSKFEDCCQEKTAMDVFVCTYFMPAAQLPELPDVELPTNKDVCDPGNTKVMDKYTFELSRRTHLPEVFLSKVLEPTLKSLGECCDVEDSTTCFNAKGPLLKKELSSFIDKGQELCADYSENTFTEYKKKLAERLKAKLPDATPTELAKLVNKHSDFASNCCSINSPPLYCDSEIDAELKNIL

[4] = test system: MCF7; assay: Antiproliferative activity against human MCF7 cells at 1 uM after 72 hrs relative to 1-alpha,25-(OH)2-D3; assay type: functional; conditions: MCF7, 72 h; in short: as §1

Activity [1] [%]	Activity [3] [%]	Compound	Activity [2] [%]	inhibition at 1 µM [4] [%]
2	8	C[C@H](CCCC(C)(C)O)[C@H]1CC[C@H]2C(/C=C\C3=C[C@@H](O)[C@H](O)[C@H](O)C3)=CCC[C@]12C	6	70
0.2	4	C[C@H](CCCC(C)(C)O)[C@H]1CC[C@H]2C(/C=C\C3=C[C@@H](O)[C@@H](O)[C@H](O)C3)=CCC[C@]12C	2	
< 0.1	2	C[C@H](CCCC(C)(C)O)[C@H]1CC[C@H]2C(/C=C\C3=C[C@H](O)[C@@H](O)[C@H](O)C3)=CCC[C@]12C	0	
< 0.1	7	C[C@H](CCCC(C)(C)O)[C@H]1CC[C@H]2C(/C=C\C3=C[C@@H](O)[C@@H](O)[C@@H](O)C3)=CCC[C@]12C	0	

Reference: ChEMBL document CHEMBL1147961, “Synthesis and biological evaluation of new 6-s-cis locked 1,2,25-trihydroxyprevitamin D3 analogues” (2007)
